Experimental data as given in ChEMBL document CHEMBL1122853, “New bicyclic antidepressant agent. Synthesis and activity of napactadine and related compounds” (J Med Chem, 1985).
Active and inactive are the calls of the source. No cut-off for these calls is given here.

What was measured:
Mus musculus [1] = assay: Effective dose required to potentiate yohimbine hydrochloride induced lethality in mice, administered intraperitoneally; assay type: functional; conditions: ip
Procedure, shortened: (§1)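 Male Swiss-Webster or Swiss ND/4 mice, 20-24 g, randomized into groups of 10 and housed five per cage. Test drug in saline given ip, with a saline control group. Yohimbine hydrochloride 20 mg/kg sc was given 30 min later, and mice were then reaggregated.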

Mus musculus [2] = assay: (§2) Effective dose required to prevent reserpine ptosis in mice, administered intraperitoneally; assay type: functional; conditions: ip
Procedure, shortened: (§3)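 Male Swiss-Webster or Harlan ICR mice, five per dose. Drug in saline given po or ip per line. Reserpine 2.5 mg/kg ip 30 min later. Complete absence of ptosis at 45 min after reserpine scored as positive. ED50 by Litchfield-Wilcoxon or Horn method, with 95% confidence intervals.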

Mus musculus [3] = assay: Effective dose required to prevent reserpine ptosis in mice, administered orally (po); assay type: functional; procedure, shortened: as §3
[4] = Therapeutic index administered perorally in mouse; assay type: organism-based; conditions: in vivo, po, read-out: Therapeutic index
Procedure, shortened: (§4)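 Index from mouse LD50 over reserpine-ptosis ED50 by the same route. […] Deaths recorded at 1 and 24 h; Litchfield-Wilcoxon calculation.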

[5] = Lethal dose in mouse p.o.; assay type: toxicity, organism-based; conditions: in vivo, po
[6] = Lethal dose in mouse i.p.; assay type: toxicity, organism-based; conditions: in vivo, ip
Procedure, shortened: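 Male Swiss-Webster albino mice, 20-24 g, in groups of five. Each group received one dose ip in saline (prepared 30 min before injection) at 10 mL/kg. Mice were held singly for about 5 h, then housed together with food and water. Deaths were counted at 1 and 24 h. LD50 by Litchfield-Wilcoxon.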

[7] = Therapeutic index administered intraperitoneally in mouse; assay type: organism-based; conditions: in vivo, ip, read-out: Therapeutic index; procedure, shortened: as §4
Mus musculus [8] = assay: Effective dose required to prevent reserpine ptosis in mice, administered intraperitoneally.; assay type: functional, organism-based; procedure, shortened: as §3
Mus musculus [9] = assay: Effective dose required to prevent reserpine ptosis in mice, administered orally; assay type: functional; conditions: po; procedure, shortened: as §3
Mus musculus [10] = assay: Effective dose required to prevent reserpine ptosis in mice, administered (po)orally; assay type: functional; procedure, shortened: as §3
Mus musculus [11] = assay: Effective dose required to prevent reserpine ptosis in mice, administered orally(po); assay type: functional; procedure, shortened: as §3
Mus musculus [12] = assay: Effective dose required to prevent reserpine ptosis in mice, administered orally(po); NA=Not active at 100 mg/kg; assay type: functional, organism-based; parameters: dose 100 mg/kg; procedure, shortened: as §3
Mus musculus [13] = assay: Effective dose required to prevent reserpine ptosis in mice, administered orally; NA=Not active at 100 mg/kg; assay type: functional, organism-based; parameters: dose 100 mg/kg; procedure, shortened: as §3
Mus musculus [14] = assay: Effective dose required to prevent reserpine ptosis in mice, administered intraperitoneally; NA=Not active at 100 mg/kg; assay type: functional, organism-based; parameters: dose 100 mg/kg; procedure, shortened: as §3
Mus musculus [15] = assay: Effective dose required to prevent reserpine ptosis in mice, administered po; NA=Not active; assay type: functional, organism-based; procedure, shortened: as §3
[16] = Therapeutic index after administered intraperitoneally in mouse; assay type: organism-based; conditions: in vivo, ip, read-out: Therapeutic index; procedure, shortened: as §4
Mus musculus [17] = assay: Electrical shock aggression was evaluated in mice, administered intraperitoneally; NA means no aggression blockade at 46.4 mg/kg; assay type: functional, organism-based; parameters: dose 46.4 mg/kg
Procedure, shortened: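 Pairs of mice placed under an inverted 1000 cm3 beaker and shocked through the floor grid (3 mA, 3 Hz) for 2 min. Drug given ip 30 min before testing; scored all-or-none against a saline group. Fighting counted as inhibited when mean attacks fell 1.5 SD below the vehicle mean.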

Mus musculus [18] = assay: as §2; assay type: functional; conditions: ip; procedure, shortened: as §3; remark: listed apart in the source
Mus musculus [19] = assay: Compound (administered intraperitoneally) was tested for yohimbine lethality potentiation; assay type: functional; conditions: ip; procedure, shortened: as §1
Mus musculus [20] = assay: Effective dose against yohimbine hydrochloride induced lethality in mice, administered intraperitoneally; assay type: functional; conditions: ip; procedure, shortened: as §1
Mus musculus [21] = assay: Effective dose required to prevent reserpine ptosis in mice administered (po)orally; NA=Not active; assay type: functional, organism-based; procedure, shortened: as §3

CC/N=C(/COc1ccc(Cl)c(Cl)c1)NCC.Cl
ED50 (Mus musculus [1]): 3.5 mg/kg | ED50 (Mus musculus [2]): 3.3 mg/kg

C/N=C(\NC)c1ccc(Cl)cc1.Cl
ED50 (Mus musculus [3]): 6.2 mg/kg | selectivity ratio [4]: 32 | LD50 [5]: 200 mg/kg | ED50 (Mus musculus [1]): 6 mg/kg | ED50 (Mus musculus [2]): 6.8 mg/kg | LD50 [6]: 108 mg/kg | selectivity ratio [7]: 16

CC/N=C(/COc1cc(Cl)c(Cl)cc1Cl)NCC
ED50 (Mus musculus [8]): inactive

CC/N=C(/Cc1ccc(F)cc1)NCC
ED50 (Mus musculus [8]): inactive

Cl.N=C(Cc1ccc2ccccc2c1)N1CCCCC1
ED50 (Mus musculus [9]): 11 mg/kg

Cl.N=C(Cc1ccc2ccccc2c1)N1CCCC1
ED50 (Mus musculus [10]): 11 mg/kg

CN1CCN(C(=N)Cc2ccc3ccccc3c2)CC1.Cl
ED50 (Mus musculus [10]): 14.7 mg/kg

Cl.N=C(Cc1ccc2ccccc2c1Cl)N1CCOCC1
ED50 (Mus musculus [11]): 15 mg/kg

Cl.Cl.N=C(Cc1ccc2ccccc2c1Cl)NCCCN1CCOCC1
ED50 (Mus musculus [11]): 3.2 mg/kg

CC(C)/N=C(/N)Cc1ccc2ccccc2c1
ED50 (Mus musculus [12]): inactive

CC/N=C(/Cc1c(Cl)cccc1Cl)NCC
ED50 (Mus musculus [8]): inactive

Cl.N=C(Cc1ccc2ccccc2c1Cl)N1CCCC1
ED50 (Mus musculus [9]): 2.9 mg/kg

Cl.N=C(Cc1ccc2ccccc2c1)N1CCC(O)(Cc2ccccc2)CC1
ED50 (Mus musculus [11]): 22.5 mg/kg

COc1ccc(CC/N=C(/N)Cc2ccc3ccccc3c2)cc1OC
ED50 (Mus musculus [12]): inactive

C/N=C(\NC)c1ccccc1.Cl
ED50 (Mus musculus [1]): 4 mg/kg | ED50 (Mus musculus [2]): 0.8 mg/kg

CCC(=O)C1(c2ccccc2)CCN(C(=N)Cc2ccc3ccccc3c2)CC1
ED50 (Mus musculus [12]): inactive

CC(C)/N=C(/Cc1ccc2ccccc2c1)NC(C)C
ED50 (Mus musculus [13]): inactive | ED50 (Mus musculus [14]): inactive

CC/N=C(/Cc1cccc(C)c1)NCC
ED50 (Mus musculus [8]): inactive

Cl.N=C(Cc1ccc2ccccc2c1Cl)N1CCC(c2ccccc2)CC1
ED50 (Mus musculus [9]): 8.8 mg/kg

CN(CCO)C(=N)Cc1ccc2ccccc2c1.Cl
ED50 (Mus musculus [10]): 19.6 mg/kg

COc1ccc2cc(CC(=N)N3CCCC3)ccc2c1
ED50 (Mus musculus [12]): inactive

C/N=C(/Cc1cc2ccccc2cc1C)NC
ED50 (Mus musculus [15]): inactive | ED50 (Mus musculus [8]): inactive

C/N=C(/Cc1ccc2ccccc2c1Cl)NC.Cl
ED50 (Mus musculus [10]): 15 mg/kg | ED50 (Mus musculus [1]): 26.1 mg/kg | ED50 (Mus musculus [2]): 11 mg/kg

Cl.N=C(Cc1ccc2ccccc2c1)N1CCC(N2CCCCC2)CC1
ED50 (Mus musculus [10]): 40.8 mg/kg

Cl.N=C(Cc1ccc2ccccc2c1Cl)N1CCC(Cc2ccccc2)CC1
ED50 (Mus musculus [9]): 19.6 mg/kg

C/N=C(\NC)c1ccc(Cl)c(Cl)c1.Cl
selectivity ratio [16]: 6 | ED50 (Mus musculus [10]): 10.8 mg/kg | selectivity ratio [4]: 20 | LD50 [5]: 215 mg/kg | ED50 (Mus musculus [1]): 2.4 mg/kg | ED50 (Mus musculus [2]): 9.3 mg/kg | ED50 (Mus musculus [17]): inactive | ED50 (Mus musculus [18]): 9.3 mg/kg | LD50 [6]: 60 mg/kg | ED50 (Mus musculus [19]): 2.4 mg/kg

C/N=C(/Cc1ccc([N+](=O)[O-])cc1)NC.Cl
ED50 (Mus musculus [10]): 3.2 mg/kg | selectivity ratio [4]: 213 | LD50 [5]: 681 mg/kg | ED50 (Mus musculus [1]): 20 mg/kg | ED50 (Mus musculus [2]): 3.2 mg/kg | ED50 (Mus musculus [17]): inactive | LD50 [6]: 215 mg/kg | selectivity ratio [7]: 67

CC/N=C(/Cc1ccc2ccccc2c1Cl)NCC.Cl
ED50 (Mus musculus [20]): 41 mg/kg | ED50 (Mus musculus [14]): inactive | ED50 (Mus musculus [9]): 41 mg/kg

Cl.Cl.N=C(Cc1ccc2ccccc2c1)NCCN1CCOCC1
ED50 (Mus musculus [10]): 14.7 mg/kg

C/N=C(/Cc1c(O)ccc2ccccc12)NC
ED50 (Mus musculus [21]): inactive

C/N=C(\NC)C(c1ccc(Cl)cc1)c1ccc(Cl)cc1.Cl
ED50 (Mus musculus [20]): 27.2 mg/kg | ED50 (Mus musculus [2]): 2.4 mg/kg

COc1ccccc1N1CCN(C(=N)Cc2ccc3ccccc3c2)CC1
ED50 (Mus musculus [12]): inactive

C/N=C(/Cc1ccc2ccccc2c1O)NC.Cl
ED50 (Mus musculus [10]): 26.1 mg/kg

C/N=C(/COc1ccc(Cl)cc1Cl)NC.Cl
ED50 (Mus musculus [2]): 7.5 mg/kg
